# Measurements from ChEMBL document CHEMBL1125626, “Synthesis and structure-activity relationship of new cephalosporins with amino heterocycles at C-7. Dependence of the antibacterial spectrum and beta-lactamase stability on the pKa of the C-7 heterocycle” (1991).
# Tests used:
# Enterobacter cloacae [1] = assay: Minimum inhibitory concentration against Enterobacter cloacae P99 (inoculum, 10e4 cfu per spot); format: functional
# How it was run: (§1)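 MIC in µg/mL, determined in Jewell and Permain growth medium with spot inoculation at 10^4 cfu per spot. P99 is described as a constitutive type I lactamase producer.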
# Proteus mirabilis = assay: Minimum inhibitory concentration against Proteus mirabilis A18 (inoculum, 10e5 cfu per spot); format: functional
# How it was run: (§2)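 MIC in µg/mL, determined in Jewell and Permain growth medium with spot inoculation at 10^5 cfu per spot.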
# Staphylococcus aureus [2] = assay: Minimum inhibitory concentration against Staphylococcus aureus A6 (inoculum, 10e5 cfu per spot); format: functional; how it was run: as §2
# Klebsiella aerogenes [3] = assay: Minimum inhibitory concentration against Klebsiella aerogenes X5L (inoculum, 10e4 cfu per spot); format: functional; how it was run: as §1
# Staphylococcus aureus [4] = assay: Minimum inhibitory concentration against Staphylococcus aureus A4 (inoculum, 10e5 cfu per spot); format: functional; how it was run: as §2
# Proteus vulgaris = assay: Minimum inhibitory concentration against Proteus vulgaris Pv9 (inoculum, 10e5 cfu per spot)
# Escherichia coli [5] = assay: Minimum inhibitory concentration against Escherichia coli DC2 (inoculum, 10e4 cfu per spot); format: functional; how it was run: as §1
# Enterobacter cloacae [6] = assay: Minimum inhibitory concentration against Enterobacter cloacae A13 (inoculum, 10e5 cfu per spot); format: functional; how it was run: as §2
# Escherichia coli [7] = assay: Minimum inhibitory concentration against Escherichia coli TEM X3 (inoculum, 10e4 cfu per spot)(TEM I type lactamase producer)
# Klebsiella aerogenes [8] = assay: Minimum inhibitory concentration against Klebsiella aerogenes X6 (inoculum, 10e4 cfu per spot); format: functional; how it was run: as §1
# Escherichia coli [9] = assay: Minimum inhibitory concentration against Escherichia coli DCO (inoculum, 10e4 cfu per spot); format: functional; how it was run: as §1
# Enterobacter cloacae [10] = assay: Minimum inhibitory concentration against Enterobacter cloacae P99 (inoculum, 10e4 cfu per spot)(type I lactamase producer); format: functional; how it was run: as §1
# Escherichia coli [11] = assay: Minimum inhibitory concentration against Escherichia coli X4 (inoculum, 10e4 cfu per spot)
# Escherichia coli [12] = assay: Minimum inhibitory concentration against Escherichia coli A8 (inoculum, 10e5 cfu per spot); format: functional; how it was run: as §2
# Klebsiella pneumoniae = assay: Minimum inhibitory concentration against Klebsiella pneumoniae A24 (inoculum, 10e5 cfu per spot); format: functional; how it was run: as §2
# Streptococcus pyogenes = assay: Minimum inhibitory concentration against Streptococcus pyogenes (inoculum, 10e5 cfu per spot) A1; format: functional; how it was run: as §2
# Pseudomonas aeruginosa = assay: Minimum inhibitory concentration against Pseudomonas aeruginosa A21 (inoculum, 10e5 cfu per spot); format: functional; how it was run: as §2
# Serratia marcescens = assay: Minimum inhibitory concentration against Serratia marcescens A16 (inoculum, 10e5 cfu per spot); format: functional; how it was run: as §2
SMILES,MIC (Enterobacter cloacae [1]),MIC (Proteus mirabilis),MIC (Staphylococcus aureus [2]),MIC (Klebsiella aerogenes [3]),MIC (Staphylococcus aureus [4]),MIC (Proteus vulgaris),MIC (Escherichia coli [5]),MIC (Enterobacter cloacae [6]),MIC (Escherichia coli [7]),MIC (Klebsiella aerogenes [8]),MIC (Escherichia coli [9]),MIC (Enterobacter cloacae [10]),MIC (Escherichia coli [11]),MIC (Escherichia coli [12]),MIC (Klebsiella pneumoniae),MIC (Streptococcus pyogenes),MIC (Pseudomonas aeruginosa),MIC (Serratia marcescens)
CC(=O)OCC1=C(C(=O)OC(C)(C)C)N2C(=O)[C@@H](Nc3nc4cc[nH]cc-4n3)C2SC1 (some centres not stated),2 mg/L,16 mg/L,256 mg/L,> 256 mg/L,256 mg/L,> 256 mg/L,0.5 mg/L,32 mg/L,32 mg/L,8 mg/L,4 mg/L,> 256 mg/L,2 mg/L,8 mg/L,32 mg/L,8 mg/L,> 256 mg/L,> 256 mg/L
CC(=O)OCC1=C(C(=O)OC(C)(C)C)N2C(=O)[C@@H](Nc3nc4ccc[nH]c-4n3)C2SC1 (some centres not stated),1 mg/L,32 mg/L,2 mg/L,256 mg/L,64 mg/L,> 256 mg/L,0.5 mg/L,256 mg/L,4 mg/L,1 mg/L,0.5 mg/L,> 256 mg/L,0.5 mg/L,2 mg/L,2 mg/L,4 mg/L,> 256 mg/L,> 256 mg/L
CC(=O)OCC1=C(C(=O)OC(c2ccccc2)c2ccccc2)N2C(=O)[C@@H](Nc3nc4cc(F)ccc4[nH]3)C2SC1 (some centres not stated),4 mg/L,16 mg/L,2 mg/L,256 mg/L,16 mg/L,> 256 mg/L,0.12 mg/L,> 256 mg/L,4 mg/L,4 mg/L,1 mg/L,256 mg/L,1 mg/L,4 mg/L,64 mg/L,2 mg/L,> 256 mg/L,256 mg/L
Cc1nnc(SCC2=C(C(=O)OC(C)(C)C)N3C(=O)[C@@H](NC4=NCCN4)C3SC2)s1 (some centres not stated),8 mg/L,> 256 mg/L,> 256 mg/L,16 mg/L,> 256 mg/L,64 mg/L,1 mg/L,64 mg/L,8 mg/L,8 mg/L,8 mg/L,16 mg/L,4 mg/L,4 mg/L,4 mg/L,16 mg/L,> 256 mg/L,64 mg/L
